{"source": "ChEMBL document CHEMBL5303300", "about": "“EUbOPEN Chemogenomics Library - Multiplex” (2023)", "type_in_all_cases": "toxicity, cell-based", "key": {"Fibroblast": {"tested_on": "Fibroblast", "test": "Multiplex assay against human fibroblast", "details": "number of replicates 2", "in_short": "(§1)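 On a CQ1 microscope at 37°C and 5% CO2, live cells were imaged after compound addition. They had been stained at seeding with Hoechst33342, BioTracker Green Microtubule Cytoskeleton Dye, MitoTracker Red and Annexin V Alexa Fluor 680. CellPathfinder machine-learning gating assigned cells to Hoechst high-intensity objects or normal cells, normal cells to healthy, pyknosed or fragmented nuclei, and pyknosed cells to mitotic or apoptotic. Tubulin, mitochondrial-mass and membrane-permeability phenotypes are per cents of healthy-nucleus cells.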"}, "HEK-293T": {"tested_on": "HEK-293T", "test": "Multiplex assay against HEK293T", "details": "human, number of replicates 2", "in_short": "as §1"}, "U2OS": {"tested_on": "U2OS", "test": "Multiplex assay against U2OS", "details": "human, number of replicates 2", "in_short": "as §1"}, "[1]": {"details": "12 h, 1 µM, compound concentration 1 uM"}, "[2]": {"details": "12 h, 10 µM, compound concentration 10 uM"}, "[3]": {"details": "24 h, 1 µM, compound concentration 1 uM"}, "[4]": {"details": "24 h, 10 µM, compound concentration 10 uM"}, "[5]": {"details": "48 h, 1 µM, compound concentration 1 uM"}, "[6]": {"details": "48 h, 10 µM, compound concentration 10 uM"}}, "note": "“And” between values parts separate entries of the source, which are not always exact repeats. Identical values can stand only once.", "data": [{"smiles": "CS(=O)(=O)c1ccc(C(=O)Nc2cccc(COc3ccc(Br)cc3CNCCO)c2)c(Cl)c1.O=CO", "values": [{"measurement": "Population Apoptotic (%)", "setting": "Fibroblast; [1]", "result": "37% and 48%"}, {"measurement": "Population Hoechst High Intensity Objects (%)", "setting": "Fibroblast; [1]", "result": 0, "unit": "%"}, {"measurement": "Population Mitotic Cells (%)", "setting": "Fibroblast; [1]", "result": "62% and 51%"}, {"measurement": "Total Cell Count", "setting": "Fibroblast; [1]", "result": "153 and 242"}, {"measurement": "Population Apoptotic (%)", "setting": "Fibroblast; [2]", "result": "58% and 47%"}, {"measurement": "Population Hoechst High Intensity Objects (%)", "setting": "Fibroblast; [2]", "result": 0, "unit": "%"}, {"measurement": "Population Mitotic Cells (%)", "setting": "Fibroblast; [2]", "result": "41% and 52%"}, {"measurement": "Population Pyknosed Nuclei (%)", "setting": "Fibroblast; [2]", "result": 28, "unit": "%"}, {"measurement": "Total Cell Count", "setting": "Fibroblast; [2]", "result": "238 and 244"}, {"measurement": "Population Apoptotic (%)", "setting": "Fibroblast; [3]", "result": "70% and 59%"}, {"measurement": "Population Hoechst High Intensity Objects (%)", "setting": "Fibroblast; [3]", "result": 0, "unit": "%"}, {"measurement": "Population Mitotic Cells (%)", "setting": "Fibroblast; [3]", "result": "30% and 40%"}, {"measurement": "Population Pyknosed Nuclei (%)", "setting": "Fibroblast; [3]", "result": "20% and 18%"}, {"measurement": "Total Cell Count", "setting": "Fibroblast; [3]", "result": "148 and 236"}, {"measurement": "Population Apoptotic (%)", "setting": "Fibroblast; [4]", "result": "80% and 67%"}, {"measurement": "Population Hoechst High Intensity Objects (%)", "setting": "Fibroblast; [4]", "result": "2% and 0%"}, {"measurement": "Population Mitotic Cells (%)", "setting": "Fibroblast; [4]", "result": "20% and 32%"}, {"measurement": "Population Pyknosed Nuclei (%)", "setting": "Fibroblast; [4]", "result": 28, "unit": "%"}, {"measurement": "Total Cell Count", "setting": "Fibroblast; [4]", "result": "232 and 267"}, {"measurement": "Population Apoptotic (%)", "setting": "Fibroblast; [5]", "result": "80% and 74%"}, {"measurement": "Population Hoechst High Intensity Objects (%)", "setting": "Fibroblast; [5]", "result": 0, "unit": "%"}, {"measurement": "Population Mitotic Cells (%)", "setting": "Fibroblast; [5]", "result": "19% and 25%"}, {"measurement": "Population Pyknosed Nuclei (%)", "setting": "Fibroblast; [5]", "result": "16% and 15%"}, {"measurement": "Total Cell Count", "setting": "Fibroblast; [5]", "result": "153 and 246"}, {"measurement": "Population Apoptotic (%)", "setting": "Fibroblast; [6]", "result": "85% and 77%"}, {"measurement": "Population Hoechst High Intensity Objects (%)", "setting": "Fibroblast; [6]", "result": "2% and 0%"}, {"measurement": "Population Mitotic Cells (%)", "setting": "Fibroblast; [6]", "result": 22, "unit": "%"}, {"measurement": "Total Cell Count", "setting": "Fibroblast; [6]", "result": "247 and 259"}, {"measurement": "Population Apoptotic (%)", "setting": "HEK-293T; [1]", "result": "64% and 58%"}, {"measurement": "Population Healthy Nuclei (%)", "setting": "HEK-293T; [1]", "result": "78% and 83%"}, {"measurement": "Population Mitotic Cells (%)", "setting": "HEK-293T; [1]", "result": "35% and 41%"}, {"measurement": "Total Cell Count", "setting": "HEK-293T; [1]", "result": "423 and 657"}, {"measurement": "Population Apoptotic (%)", "setting": "HEK-293T; [2]", "result": 66, "unit": "%"}, {"measurement": "Population Healthy Nuclei (%)", "setting": "HEK-293T; [2]", "result": "81% and 80%"}, {"measurement": "Population Mitotic Cells (%)", "setting": "HEK-293T; [2]", "result": 33, "unit": "%"}, {"measurement": "Total Cell Count", "setting": "HEK-293T; [2]", "result": "566 and 616"}, {"measurement": "Population Apoptotic (%)", "setting": "HEK-293T; [3]", "result": "42% and 53%"}, {"measurement": "Population Healthy Nuclei (%)", "setting": "HEK-293T; [3]", "result": "83% and 80%"}, {"measurement": "Population Mitotic Cells (%)", "setting": "HEK-293T; [3]", "result": "57% and 46%"}, {"measurement": "Total Cell Count", "setting": "HEK-293T; [3]", "result": "974 and 659"}, {"measurement": "Population Apoptotic (%)", "setting": "HEK-293T; [4]", "result": "65% and 72%"}, {"measurement": "Population Healthy Nuclei (%)", "setting": "HEK-293T; [4]", "result": "78% and 75%"}, {"measurement": "Population Mitotic Cells (%)", "setting": "HEK-293T; [4]", "result": "34% and 28%"}, {"measurement": "Total Cell Count", "setting": "HEK-293T; [4]", "result": "498 and 611"}, {"measurement": "Population Apoptotic (%)", "setting": "HEK-293T; [5]", "result": "36% and 25%"}, {"measurement": "Population Healthy Nuclei (%)", "setting": "HEK-293T; [5]", "result": "82% and 85%"}, {"measurement": "Population Mitotic Cells (%)", "setting": "HEK-293T; [5]", "result": "63% and 75%"}, {"measurement": "Total Cell Count", "setting": "HEK-293T; [5]", "result": "1468 and 2063"}, {"measurement": "Population Apoptotic (%)", "setting": "HEK-293T; [6]", "result": 82, "unit": "%"}, {"measurement": "Population Healthy Nuclei (%)", "setting": "HEK-293T; [6]", "result": "77% and 78%"}, {"measurement": "Population Mitotic Cells (%)", "setting": "HEK-293T; [6]", "result": "36% and 17%"}, {"measurement": "Total Cell Count", "setting": "HEK-293T; [6]", "result": "828 and 933"}, {"measurement": "Population Apoptotic (%)", "setting": "U2OS; [1]", "result": "50% and 66%"}, {"measurement": "Population Healthy Nuclei (%)", "setting": "U2OS; [1]", "result": "74% and 84%"}, {"measurement": "Population Mitotic Cells (%)", "setting": "U2OS; [1]", "result": "50% and 33%"}, {"measurement": "Population Apoptotic (%)", "setting": "U2OS; [2]", "result": "66% and 50%"}, {"measurement": "Population Healthy Nuclei (%)", "setting": "U2OS; [2]", "result": 73, "unit": "%"}, {"measurement": "Population Mitotic Cells (%)", "setting": "U2OS; [2]", "result": "33% and 50%"}, {"measurement": "Population Apoptotic (%)", "setting": "U2OS; [3]", "result": "75% and 87%"}, {"measurement": "Population Healthy Nuclei (%)", "setting": "U2OS; [3]", "result": "79% and 82%"}, {"measurement": "Population Mitotic Cells (%)", "setting": "U2OS; [3]", "result": "25% and 12%"}, {"measurement": "Population Pyknosed Nuclei (%)", "setting": "U2OS; [3]", "result": 15, "unit": "%"}, {"measurement": "Population Apoptotic (%)", "setting": "U2OS; [4]", "result": "66% and 74%"}, {"measurement": "Population Healthy Nuclei (%)", "setting": "U2OS; [4]", "result": "59% and 66%"}, {"measurement": "Population Mitotic Cells (%)", "setting": "U2OS; [4]", "result": "33% and 25%"}, {"measurement": "Population Pyknosed Nuclei (%)", "setting": "U2OS; [4]", "result": "34% and 27%"}, {"measurement": "Population Apoptotic (%)", "setting": "U2OS; [5]", "result": 83, "unit": "%"}, {"measurement": "Population Healthy Nuclei (%)", "setting": "U2OS; [5]", "result": "83% and 88%"}, {"measurement": "Population Mitotic Cells (%)", "setting": "U2OS; [5]", "result": "36% and 16%"}, {"measurement": "Population Pyknosed Nuclei (%)", "setting": "U2OS; [5]", "result": 9, "unit": "%"}, {"measurement": "Population Apoptotic (%)", "setting": "U2OS; [6]", "result": "91% and 85%"}, {"measurement": "Population Healthy Nuclei (%)", "setting": "U2OS; [6]", "result": "46% and 62%"}, {"measurement": "Population Mitotic Cells (%)", "setting": "U2OS; [6]", "result": 8, "unit": "%"}, {"measurement": "Population Pyknosed Nuclei (%)", "setting": "U2OS; [6]", "result": "45% and 27%"}]}]}
